Common to all, as to format: functional
The target of test [1] is P2Y purinoceptor 1 (Meleagris gallopavo) (UniProt P49652). Description: (§1) Inhibition of 30 nM 2-MeSADP stimulation of 2PY1-mediated phospholipase C (PLC) activity in Turkey erythrocyte ghosts. The gist of the method: (§2)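 [3H]inositol-labelled turkey erythrocyte ghosts incubated 5 min at 30 °C, pH 7.0, with 1 µM GTPγS. Graded analogue was combined with 30 nM 2-MeSADP. Total [3H]inositol phosphates separated by anion-exchange chromatography. IC50 is 50% inhibition of the 2-MeSADP response. Maximal inhibition is 100 minus residual stimulation at the highest concentration. At least three membrane preparations, duplicate or triplicate assays.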
P2Y purinoceptor 1 (Meleagris gallopavo), sequence (P49652 whole entry): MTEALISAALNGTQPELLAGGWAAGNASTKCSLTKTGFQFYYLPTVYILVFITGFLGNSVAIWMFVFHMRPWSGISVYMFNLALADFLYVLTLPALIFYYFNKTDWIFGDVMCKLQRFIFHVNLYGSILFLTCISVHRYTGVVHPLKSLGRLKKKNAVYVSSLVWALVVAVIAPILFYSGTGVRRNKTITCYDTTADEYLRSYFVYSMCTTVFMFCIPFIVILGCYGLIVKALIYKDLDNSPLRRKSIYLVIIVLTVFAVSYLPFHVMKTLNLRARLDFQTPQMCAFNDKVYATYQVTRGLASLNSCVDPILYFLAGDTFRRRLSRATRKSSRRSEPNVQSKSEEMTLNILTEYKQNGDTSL

The target of test [2] is T1, P2Y purinoceptor 1 (Meleagris gallopavo, UniProt P49652). The description is as §1. An outline of the steps:
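[3H]inositol-labelled turkey erythrocyte ghosts incubated 5 min at 30 °C, pH 7.0, with 1 µM GTPγS. Graded analogue was combined with 30 nM 2-MeSADP. Total [3H]inositol phosphates separated by anion-exchange chromatography. Maximal inhibition is 100 minus residual stimulation at the highest concentration. At least three membrane preparations, duplicate or triplicate assays.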

The target of test [3] is T1, P2Y purinoceptor 1. Description: (§3) In vitro stimulation of 2PY1 purinoceptor mediated phospholipase C (PLC) activity in Turkey Erythrocyte Ghosts. An outline of the steps:
(§4)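 Turkey erythrocytes labelled 18-24 h at 37 °C with 2-[3H]myo-inositol in inositol-free DMEM. Ghosts prepared by hypotonic lysis (about 175 µg protein). Incubated 5 min at 30 °C in Hepes pH 7.0 buffer with 1 µM GTPγS and graded nucleotide. Total [3H]inositol phosphates measured by anion-exchange chromatography. EC50 from four-parameter logistic fit. Efficacy given relative to maximal 2-MeSADP. At least three experiments, duplicate or triplicate.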

The target in test [4] is P2Y purinoceptor 1 (Meleagris gallopavo) (UniProt P49652). The description is as §3. An outline of the steps: as §4
The target is the same in test [5]. Nature of the test: Inhibition of 30 nM 2-MeSADP stimulation of 2PY1-mediated phospholipase C (PLC) activity in Turkey erythrocyte ghosts; NE=not effective. An outline of the steps:
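Turkey erythrocytes were labelled with 2-[3H]myo-inositol in inositol-free DMEM for 18-24 h at 37 °C, then lysed hypotonically to make ghosts. Ghosts (about 175 µg protein) were incubated 5 min at 30 °C in KCl/Hepes medium at pH 7.0 with 1 µM GTPγS, 30 nM 2-MeSADP and the test nucleotide. Total [3H]inositol phosphates were measured by anion exchange. IC50 came from logistic fits, with at least three experiments.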

The target in test [6] is T1, P2Y purinoceptor 1. Description: Inhibition of 30 nM 2-MeSADP stimulation of 2PY1-mediated phospholipase C (PLC) activity in Turkey erythrocyte ghosts; small decrease. An outline of the steps: as §2

Molecules are shown by their SMILES. The source made the active and inactive calls. No cut-off for these calls is given here.

A word on the IC50: it is the concentration needed to halve the response being measured. The EC50 is the concentration needed to bring the measured effect to its halfway point.

T1 sequence (P49652 whole entry): as above

In turn, `CNc1nc(Cl)nc2c1ncn2[C@H]1C[C@H](OP(=O)(O)O)[C@@H](COP(=O)(O)O)O1` gave a Max inhibition in test [1] of 95%.

The compound `CNc1nc(Cl)nc2c1ncn2[C@H]1C[C@@H](OP(=O)(O)O)[C@]2(COP(=O)(O)O)C[C@H]12` came in with an IC50 at P2Y purinoceptor 1 [2] of 0.0516 µM. In test [1], the Max inhibition stood at 100%.

`CNc1ncnc2c1ncn2C1COC(COP(=O)(O)OP(=O)(O)OP(=O)(O)O)C(O)C1` (stereo not given) returned an EC50 on P2Y purinoceptor 1 [3] of 9.35 µM. In addition, in test [4], the Max increase amounted to 18%. On P2Y purinoceptor 1 [2], this compound displayed an IC50 of 2.37 µM. Besides, in test [1], the Max inhibition worked out at 82%.

At P2Y purinoceptor 1 [3], `Nc1ncnc2c1ncn2C12CC(OP(=O)(O)O)C(COP(=O)(O)O)C1C2` (stereo not given) yielded an EC50 of 18.9 µM. In test [4], this compound came in with a Max increase of 50%. Moreover, at P2Y purinoceptor 1 [2], the IC50 is 40 µM. This compound also displayed a Max inhibition in test [1] of 42%.

At P2Y purinoceptor 1 [3], `CNc1nc(N)nc2c1ncn2[C@@H]1C[C@H](COP(=O)(O)O)[C@H](OP(=O)(O)O)C1` registered an EC50 of 6.51 µM. This compound also registered a Max increase in test [4] of 26%. Also, at P2Y purinoceptor 1 [2], the IC50 is 5.42 µM. Further, in test [1], the Max inhibition was 74%.

The compound `CNc1nc(Cl)nc2c1ncn2C1COC(COP(=O)(O)O)C(OP(=O)(O)O)C1` (stereo not given) yielded an IC50 at P2Y purinoceptor 1 [2] of 0.566 µM. Further, in test [1], the Max inhibition was found to be 100%.

In turn, `Nc1ncnc2c1ncn2[C@@H]1C[C@H](COP(=O)(O)O)[C@H](OP(=O)(O)O)C1` yielded an EC50 on P2Y purinoceptor 1 [3] of 7.21 µM. In test [4], this compound came in with a Max increase of 27%. In addition, on P2Y purinoceptor 1 [2], the IC50 is 2.53 µM. Besides, the Max inhibition in test [1] was determined as 73%.

On to `Nc1ncnc2c1ncn2C1CN(CCP(=O)(O)O)CC(COP(=O)(O)OP(=O)(O)O)O1` (stereo not given), for which the Max increase in test [4] was 11%. The Max inhibition result in test [5] was “inactive”.

Compound `CNc1nc(Cl)nc2c1ncn2[C@@H]1C[C@H](OP(=O)(O)O)C1COP(=O)(O)O` (stereo not given in full) showed an IC50 at P2Y purinoceptor 1 [2] of 0.805 µM. This compound also registered a Max inhibition in test [1] of 100%.

As for `C[C@H]1O[C@@H](n2cnc3c(N)ncnc32)[C@H](OP(=O)(O)O)[C@@H]1OP(=O)(O)O`, the IC50 entry at P2Y purinoceptor 1 [6] is recorded as “Partially active”. The compound further had a Max inhibition in test [1] of 47%.

`CNc1ncnc2c1ncn2C1COC(COP(=O)(O)O)C(OP(=O)(O)O)C1` (stereo not given): on P2Y purinoceptor 1 [2], the IC50 was 1.64 µM. Further, the Max inhibition in test [1] came to 100%.

Compound `CNc1ncnc2c1ncn2[C@@H]1C[C@H](COP(=O)(O)O)[C@H](OP(=O)(O)O)C1` yielded an IC50 on P2Y purinoceptor 1 [2] of 0.148 µM. For the same compound, the Max inhibition in test [1] came out at 100%.

The compound `Nc1ncnc2c1ncn2[C@@H]1CO[C@H](COP(=O)(O)O)[C@@H](OP(=O)(O)O)C1` had a Max increase in test [4] of 100%. Besides, in test [5], the Max inhibition result was “inactive”.

As for `Nc1ncnc2c1ncn2C1CC(OP(=O)(O)O)C2(COP(=O)(O)O)CC12` (stereo not given), a half-maximal effect on P2Y purinoceptor 1 [3] (EC50) was put at 0.155 µM. The Max increase in test [4] amounted to 92%. Moreover, the Max inhibition result in test [5] was “inactive”.

The compound `CNc1nc(SC)nc2c1ncn2[C@H]1C[C@H](OP(=O)(O)O)[C@@H](COP(=O)(O)O)O1` returned a Max increase in test [4] of 6%. Besides, in test [1], the Max inhibition amounted to 94%.

In test [4], `CNc1nc(N)nc2c1ncn2[C@H]1C[C@H](OP(=O)(O)O)[C@@H](COP(=O)(O)O)O1` displayed a Max increase of 4%. Further, the Max inhibition in test [1] is 96%.

Take `CNc1ncnc2c1ncn2C1CC(OP(=O)(O)O)C2(COP(=O)(O)O)CC12` (stereo not given): at P2Y purinoceptor 1 [2], the IC50 is 0.157 µM. The compound also yielded a Max inhibition in test [1] of 100%.

Regarding `Nc1ncnc2c1ncn2C1CN(CCP(=O)(O)O)CC(COP(=O)(O)OP(=O)(O)OP(=O)(O)O)O1` (stereo not given), the IC50 result on P2Y purinoceptor 1 [6] is “Partially active”.

Regarding `Nc1ncnc2c1ncn2C1CN(CCP(=O)(O)O)CC(COP(=O)(O)O)O1` (stereo not given), the IC50 result at P2Y purinoceptor 1 [6] was “Partially active”. The Max inhibition in test [1] came to 37%.

(Values after ChEMBL document CHEMBL1133587, “Synthesis, biological activity, and molecular modeling of ribose-modified deoxyadenosine bisphosphate analogues as P2Y(1) receptor ligands” (J Med Chem, 2000).)
